Only some compounds are listed: those with a hit (about 2.6% of all), similar ones and a draw of the others.
VIM-2 inhibitor: VIM-2 metallo-beta-lactamase inhibitors, primary screen, biochemical, epi-absorbance readout, Pseudomonas aeruginosa enzyme; inhibition, % at 5.6 µM; purified VIM-2, nitrocefin hydrolysis, epi-absorbance fluorescence; AID 1527, 2009; 290,000 compounds, 0.89% hits;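 active means inhibition above the mean of all tested compounds plus 3 SD, cutoff set per screening run, cut at about 7.5% in these data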;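 further: red hydrolysis product quenches plate fluorescence so inhibitors raise well fluorescence; 0% = enzyme with DMSO and 100% = DMSO without enzyme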
RanGTP-Impb inh: inhibitors of RanGTP-importin-beta interaction, primary screen, biochemical, FRET, CFP-Ran, YFP-importin-beta, homogeneous; Ran GTPase (GTP-bound) - importin-beta complex; cell-free CFP-Ran/YFP-importin-beta FRET ratio; inhibition, % (test concentration not listed); 300,000 compounds, 1.1% hits; AID 2216, 2009;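 active means more than half of the replicate wells show a fall in the fluorescence ratio signal beyond about 16%, limit read from the data, passing the limit was not always enough; inconclusive means exactly half of the replicate wells pass the set limit; inactive means fewer than half of replicates pass the limit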;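 further: 0% = DMSO wells and 100% = Ran loaded with GDP instead of GTP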
Runt-SMMHC FRET: inhibitors of RUNX1 Runt–CBFb-SMMHC binding, primary screen, biochemical, FRET, Cerulean-Runt, Venus-CBFb-SMMHC, uHTS | Runt-related transcription factor 1 (Homo sapiens) + Core-binding factor subunit beta … | Cerulean-Runt/Venus-CBFb-SMMHC FRET ratio 530/480, 1 h | inhibition, % at 20 µM | 220,000 compounds, 0.74% hits | AID 1434, 2008;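 active means mean inhibition across duplicate retests at 20 µM reaching about 50%, limit read from the data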;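 further: 0% = DMSO wells and 100% = wells with excess untagged CBFb-SMMHC; inhibitors lower the FRET ratio by blocking Runt binding to CBFb-SMMHC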
Target sequence (Q01196 whole entry, looked up): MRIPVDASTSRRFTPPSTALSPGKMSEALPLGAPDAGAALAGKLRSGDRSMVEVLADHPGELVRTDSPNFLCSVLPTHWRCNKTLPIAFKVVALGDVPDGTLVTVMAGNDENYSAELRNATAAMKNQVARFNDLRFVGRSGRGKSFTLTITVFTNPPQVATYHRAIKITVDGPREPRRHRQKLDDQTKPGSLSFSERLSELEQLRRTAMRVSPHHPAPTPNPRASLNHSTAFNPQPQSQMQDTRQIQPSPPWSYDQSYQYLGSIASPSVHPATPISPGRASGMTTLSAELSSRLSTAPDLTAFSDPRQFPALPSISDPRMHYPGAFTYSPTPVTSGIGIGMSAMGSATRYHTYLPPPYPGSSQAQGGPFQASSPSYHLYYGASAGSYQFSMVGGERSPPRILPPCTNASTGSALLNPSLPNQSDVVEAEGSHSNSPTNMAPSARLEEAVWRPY
Target sequence (Q13951 whole entry, looked up): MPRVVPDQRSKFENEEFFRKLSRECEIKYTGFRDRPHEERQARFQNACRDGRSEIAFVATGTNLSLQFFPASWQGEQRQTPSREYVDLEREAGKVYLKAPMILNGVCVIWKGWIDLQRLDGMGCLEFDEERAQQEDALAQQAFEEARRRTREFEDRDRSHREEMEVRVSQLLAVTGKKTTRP
IMP-1 inhibitor: IMP-1 metallo-beta-lactamase inhibitors, primary screen, biochemical, epi-absorbance readout, Pseudomonas aeruginosa enzyme; AID 1556, 2009; 290,000 compounds, 0.45% hits; metallo-beta-lactamase IMP-1 (Pseudomonas aeruginosa); inhibition, % at 5.6 µM; purified IMP-1, nitrocefin hydrolysis, epi-absorbance fluorescence;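 active means inhibition above the mean plus 3 SD of all compounds in the same screening run, cut at about 4.5% in these data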;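 further: 0% = IMP-1 with DMSO and 100% = DMSO wells lacking enzyme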
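System: purified IMP-1; amount: IMP-1 0.2 nM before substrate addition; compound: single dose, 5.6 µM; times: 25 °C, 15 min preincubation, 25 min reaction; signal: Epi-absorbance via hydrolysed-nitrocefin quenching of white-plate fluorescence, 480/530 nm, EDTA stop; benchmarks: DMSO with and without IMP-1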
Runt-CBFb FRET: inhibitors of RUNX1 Runt–CBFb binding, primary screen, biochemical, FRET, Cerulean-Runt, Venus-CBFb, uHTS. Cerulean-Runt/Venus-CBFb FRET ratio 530/480, 1 h. 220,000 compounds, 0.46% hits. inhibition, % at 20 µM. Runt-related transcription factor 1 (Homo sapiens) + Core-binding factor subunit beta …. AID 1496, 2009;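 active means inhibition over about 50% at 20 µM in the single-dose screen, limit read from the data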;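 further: 0% = DMSO wells and 100% = excess unlabeled CBFb competitor control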
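Schedule: protein complex preformed 1 h, compound exposure 1 h, room temperature, dark; test system: Cerulean-labeled Runt domain protein; amount: 100 nM per protein; buffer or medium: Tris 50 mM pH 7.5, KCl, K2SO4, 0.01% BSA; read-out: loss of energy transfer signal; detection: FRET fluorescence; controls: 5 µM unlabeled CBFb as full-inhibition high control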
* = called active by the depositor; ? = inconclusive; / = not tested or not shown; ! = not active in a repeat.

SMILES	VIM-2 inhibitor	RanGTP-Impb inh	Runt-SMMHC FRET	IMP-1 inhibitor	Runt-CBFb FRET
O=[N+]([O-])c1ccc(N2CCN(CCO)CC2)c2ncccc12	-1	12	-6	-4	2
Cc1ccc(C)c(SCC(=O)OCC(=O)NCCNC(=O)COC(=O)CSc2cc(C)ccc2C)c1	/	4	/	/	/
O=c1[nH]c2ccccc2nc1/C=C/c1ccc(Cl)cc1	-3	23*	37	-2	-32
COc1ccc(OC)c(C2CC(=O)N3CN(c4ccccc4)CSC3=C2C#N)c1 (stereo not drawn)	-2	-7	62*	-2	33
COc1cccc(CNC(=O)c2nnn(CC(=O)Nc3ccc(Br)cc3)c2N)c1	-6	0	/	-1	/
O=C(N/N=C/c1c(O)n(Cc2ccccc2)c(=O)c2ccccc12)c1cccnc1	-3	0	87*	-4	36
Cc1ccc(N(CC(=O)Nc2cccc(Cl)c2C)S(C)(=O)=O)cc1	-1	3	/	-1	/
CN1CCN(c2ccc(NC(=O)c3ccc(Oc4ccccc4)cc3)cc2)CC1	8.3*	?	/	-3	/
CCOC(=O)c1c(NC(=S)Nc2ccccc2)sc2c1CCN(CC)C2	0	62*	152*	2	61*
CCC(=O)Nc1ccc(NC(=O)CSc2nnnn2Cc2ccccc2)cc1C	-5	-4	/	-3	/
Cc1sc2nc3ccc(NCc4ccco4)nn3c(=O)c2c1C	4	7	60*	6.2*	6
COC(=O)c1sc(-c2cccs2)cc1N	3	2	-1	13*	2
C=C(C)Cn1c(CN(C)Cc2ccccc2)nc2c1c(=O)n(C)c(=O)n2C	1	0	/	-5	/
COC(=O)/C(C#N)=C/c1c(N2CCN(c3ccccc3)CC2)nc2ccccn2c1=O	-1	-8	/	-2	/
Fc1ccc(N2N=C(c3cccs3)CC2c2ccccc2)cc1 (stereo not drawn)	-2	2	91*	-1	59*
N/C(=N\O)c1ccc(Cl)cc1Cl	-3	-1	-4	-2	0
CCn1c(=N)c(S(=O)(=O)c2ccc(Cl)cc2)cc2c(=O)n3ccccc3nc21	-4	2	/	-2	/
Oc1ccc(Cl)cc1N=Cc1sc2ccccc2c1Cl	-1	?	17	-4	/
Cc1c(C(=O)Nc2cccc([N+](=O)[O-])c2)cnn1-c1ccccc1	-1	?	/	0	/
CCOC(=O)c1cc2c(=O)n3ccccc3nc2n(CCOC)c1=NC(=O)c1ccncc1	13*	96*	63*	-3	62*
COc1cnc(-c2ccccn2)nc1N(C)C	2	-3	0	-2	3
COc1ccc(N2C(=O)c3ccccc3C2=O)cc1	-5	2	/	-1	/
CC1(c2ccc(OC(F)F)cc2)NC(=O)N(/N=C/c2c(O)ccc3ccccc23)C1=O (stereo not drawn)	0	7	71*	-4	39
O=c1[nH]c(C2CCN(S(=O)(=O)c3ccc(F)cc3)CC2)nc2c1nnn2Cc1ccc2c(c1)OCCO2	2	19*	/	1	/
CCOC(=O)c1cnc(-n2nc(C)cc2C)nc1NCCc1ccccc1	9.6*	-1	3	-4	-7
SMILES	VIM-2 inhibitor	RanGTP-Impb inh	Runt-SMMHC FRET	IMP-1 inhibitor	Runt-CBFb FRET
CCc1cc(=O)oc2c3c(cc(OCC(=O)NCc4ccco4)c12)OC(C)(C)CC3	4	3	/	1	/
CCN(CC)c1ccc2nc3ccccc3[n+](CC)c2c1	11*	9	/	-9	/
N#Cc1cc2c(=O)n3ccccc3nc2n(CCN2CCOCC2)c1=O	/	/	143*	/	103*
O=c1[nH]c(C2CCN(S(=O)(=O)c3cccc([N+](=O)[O-])c3)CC2)nc2c1nnn2Cc1ccccc1	-2	1	/	-3	/
COc1ccccc1NC(=O)C(C)N(C)Cc1ccc(Cl)s1 (stereo not drawn)	-1	3	/	-1	/
CC(C)(C)Cc1nnc(NC(=O)CCc2ccccc2)s1	-2	?	/	-1	/
CC(C)(C)c1csc(NC(=O)c2cccnc2)n1	-3	36*	/	-5	/
Cc1cccc(/N=C/c2sc3ccccc3c2O)n1	3	33*	-1	0	-1
CC(C)C[C@H](NC(=O)N1CCn2c1nc1ccccc12)C(=O)NCc1ccccc1	-1	-3	/	-4	/
CCCC1=Nc2cc(C(=O)N3CCN(c4ccccn4)CC3)ccc2Sc2ccc(C)cc21	-4	-2	/	-2	/
Cc1nc2ccc(NC(=O)c3cc(Cl)ccn3)cc2s1	0	6	/	-4	/
Cc1cccc(-n2c(-c3ccncc3)n[nH]c2=S)c1C	-1	-1	6	-3	6
CCN1CCc2c(sc(N)c2C(N)=O)C1	1	101*	-16	2	90*
O=C(O)/C(=C\c1ccccc1OC(F)F)c1ccc(-c2ccccc2)cc1	-2	0	/	7.3*	/
Cc1cc(OC(=O)c2cc(C(F)(F)F)cc(C(F)(F)F)c2)c([N+](=O)[O-])c(=O)[nH]1	-2	?	/	-3	/
CCOC(=O)C1=C(C)N=C2SCCC(=O)N2C1c1ccc(OC)cc1 (stereo not drawn)	0	3	/	-4	/
CCN1/C(=C/C=C/c2sc3ccccc3[n+]2CC)Sc2ccccc21	/	26*	/	/	/
COc1ccc(C2C3=C(CC(C)(C)CC3=O)Nc3c2c(=O)n(C)c(=O)n3C)cc1OC (stereo not drawn)	-3	5	107*	-4	63*
Cc1sc(NC(=O)COc2ccccc2)c(C#N)c1-c1ccccc1	-5	1	0	-3	1
Cc1ccc2c(c1)N(C(=O)CCC(=O)NCCCN1CCN(C)CC1)CC(C)O2 (stereo not drawn)	-1	-6	/	-3	/
Cc1ccc(C(=O)Nc2ccccc2Cl)cc1	0	1	/	-1	/
O=C(CSc1n[nH]c(=O)[nH]c1=O)Nc1ccc(C(=O)O)cc1	1	-2	0	7.7*	1
CCCc1cc(=O)n2nc(N3CCC(C(=O)NCc4ccc(C)o4)CC3)sc2n1	0	?	/	0	/
CCCCCCNc1c([N+](=O)[O-])c(=O)sc2ccccc12	0	147*	-4	-1	0
CNC(C)C#Cc1ccc2oc3cccc(OC)c3c(=O)c2c1 (stereo not drawn)	8.3*	-10	/	1	/
COc1cccc(OC)c1C(=O)Nc1sc2c(c1C(N)=O)CCN(Cc1ccccc1)C2	2	134*	/	1	/

Screening results as filed in PubChem BioAssay.
